In article PMC10794003 (European journal of medicinal chemistry, 2023):
Entries after “also recorded” stand apart in the source; their conditions may differ.

Tested on: Nrf2 target genes GSTM3, NQO1, or HMOX1 in NCM460D cells
Experiment: RT-qPCR of Nrf2 target genes in NCM460D cells
Assay type: cell-based
Conditions: 24 h incubation at 1, 10 and 100 μM, RT-PCR
How it was run: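 NCM460D cells exposed to test compound at 1, 10 and 100 μM for 24 h. Positive controls were a reference Keap1-Nrf2 PPI inhibitor (1, 10, 100 μM) and CDDO (10 and 100 nM); 0.1 % DMSO served as the negative control. RNA was quantified, reverse-transcribed to cDNA, and GSTM3, NQO1 and HMOX1 were measured by RT-qPCR, normalized to endogenous GAPDH.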

## Cc1ccc(S(=O)(=O)N(CC(=O)O)c2ccc(N(CC(=O)O)S(=O)(=O)c3ccc(C)cc3)c(OCC(=O)O)c2)cc1 [8g, 2,2′-((2-(Carboxymethoxy)-1,4-phenylene)bis(tosylazanediyl))diacetic acid]
  transcriptional induction of Nrf2 target genes NQO1, GSTM3 and HMOX1: less transcriptional induction; also recorded: relatively low expressions

## Cc1ccc(S(=O)(=O)N(CC(=O)O)c2cc(CCC(=O)O)c(N(CC(=O)O)S(=O)(=O)c3ccc(C)cc3)c3ccccc23)cc1 [17b, 2,2′-((2-(2-Carboxyethyl)naphthalene-1,4-diyl)bis(tosylazanediyl))diacetic acid]
  transcriptional induction of Nrf2 target genes NQO1, GSTM3 and HMOX1: similarly high effects

## Cc1ccc(S(=O)(=O)N(CC(=O)O)c2cc(OCC(=O)O)c(N(CC(=O)O)S(=O)(=O)c3ccc(C)cc3)c3ccccc23)cc1 [compound 18, 2,2′-((2-(Carboxymethoxy)naphthalene-1,4-diyl)bis(tosylazanediyl))diacetic acid]
  transcriptional induction of Nrf2 target genes NQO1, GSTM3 and HMOX1: similarly high effects
